Measurements as given in ChEMBL document CHEMBL1132950, “Synthesis, structure, and antitumor activity of a novel tetranuclear titanium complex” (J Med Chem, 2000).

How the values were obtained:
[1] = tested on: Mus musculus; assay: In vivo activity expressed as life span value of average treated / untreated AJ mice for 11.6/6 days (SEM value = 1.93); assay type: functional, organism-based
How it was run: (§1)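 Female AJ mice (20–25 g, 5–8 weeks) received 10^6 TA-3 ascites cells ip. From day 3 they got 0.1 mL ip of liposomal complex (1.5×10^-2 M in Ti complex, 0.9% NaCl), each dose equal to 6.2 mg/kg, daily for 1–5 consecutive days. Groups had 5–7 animals. Survival days are given as treated/untreated.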

[2] = tested on: Mus musculus; assay: In vivo activity expressed as life span value of average treated / untreated AJ mice for 17.6/6 days (SEM value = 2.93); assay type: functional, organism-based; how it was run: as §1
[3] = tested on: HEp-2; assay: In vitro percentage of live HEP-2 cells after treatment at 500 uM; assay type: functional, cell-based; settings: Homo sapiens
How it was run: (§2)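 Ti complex encapsulated in DPPC liposomes and diluted in 0.9% NaCl. It was added to monolayer cells grown in L-15 with 5% fetal calf serum, penicillin G and gentamicin at 37 °C and 100% humidity, then incubated 72 h at 37 °C. Cells were trypsinized and stained with 0.4% trypan blue, and live cells were counted in a Neubauer chamber. Viability is treated/control viable cells ×100. Five runs.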

[4] = tested on: HEp-2; assay: In vitro percentage of live HEP-2 cells after treatment at 100 uM; assay type: functional, cell-based; settings: Homo sapiens; how it was run: as §2
[5] = tested on: Mus musculus; assay: In vivo activity expressed as life span value of average treated / untreated AJ mice for 9.6/6 days (SEM value = 1.55); assay type: functional, organism-based; settings: in the assay text read “9.3/6 days” for “9.6/6 days”; how it was run: as §1
[6] = tested on: Vero; assay: In vitro percentage of live Vero cells after treatment at 80 uM; assay type: functional, cell-based; settings: Chlorocebus sabaeus; how it was run: as §2
[7] = tested on: Mus musculus; assay: In vivo activity expressed as life span value of average treated / untreated CF-1 mice for 25.2/13 days (SEM value = 1.94); assay type: functional, organism-based
How it was run: (§3)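 Female CF-1 mice (30–35 g, 5–8 weeks) received 10^6 TA-3 ascites cells ip. Three days later, daily ip injections of 0.1 mL DPPC-liposomal complex (1.5×10^-2 M in Ti complex, in 0.9% NaCl) began, each dose equal to 4.1 mg/kg, given for 1–5 consecutive days. Groups had 5–7 mice. Mean survival days are given as treated/untreated.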

[8] = tested on: HEp-2; assay: In vitro percentage of live HEP-2 cells after treatment at 8 uM; assay type: functional, cell-based; settings: Homo sapiens; how it was run: as §2
[9] = tested on: Vero; assay: In vitro percentage of live Vero cells after treatment at 100 uM; assay type: functional, cell-based; settings: Chlorocebus sabaeus; how it was run: as §2
[10] = tested on: Mus musculus; assay: In vivo activity expressed as life span value of average treated / untreated AJ mice for 15/6 days (SEM value = 2.54); assay type: functional, organism-based; how it was run: as §1
[11] = tested on: HEp-2; assay: In vitro percentage of live HEP-2 cells after treatment at 80 uM; assay type: functional, cell-based; settings: Homo sapiens; how it was run: as §2
[12] = tested on: Mus musculus; assay: In vivo activity expressed as life span value of average treated / untreated AJ mice for 11.3/6 days (SEM value = 1.88); assay type: functional, organism-based; how it was run: as §1
[13] = tested on: Mus musculus; assay: In vivo activity expressed as life span value of average treated / untreated CF-1 mice for 20/13 days (SEM value = 1.54); assay type: functional, organism-based; how it was run: as §3
[14] = tested on: Vero; assay: In vitro percentage of live Vero cells after treatment at 500 uM; assay type: functional, cell-based; settings: Chlorocebus sabaeus; how it was run: as §2
[15] = tested on: Vero; assay: In vitro percentage of live Vero cells after treatment at 8 uM; assay type: functional, cell-based; settings: Chlorocebus sabaeus; how it was run: as §2
[16] = tested on: Mus musculus; assay: In vivo activity expressed as life span value of average treated / untreated CF-1 mice for 25/13 days (SEM value = 1.92); assay type: functional, organism-based; how it was run: as §3
[17] = tested on: Mus musculus; assay: In vivo activity expressed as life span value of average treated / untreated CF-1 mice for 26/13 days (SEM value = 2); assay type: functional, organism-based; how it was run: as §3

In the case of “cyclo-Tetrakis[bis(1-phenyl-3-methyl-4-benzoylpyrazol-5-onato)-mu-oxotitanium(IV)]”, the T/C [1] is reported as 193%, the T/C [2] is reported as 293% and the viability [3] is reported as 30%. For the same substance, the viability [4] was 40.3%, the T/C [5] was 155% and the viability [6] was 98.4%. The T/C [7] was 194%, the viability [8] was 77.4% and the viability [9] was 97.1%. For the same substance, the T/C [10] was 254%, the viability [11] was 77.4% and the T/C [12] was 188%. The T/C [13] was 154%, the viability [14] was 95.2% and the viability [15] was 100%. It also gave a T/C [16] of 192% and a T/C [17] of 200%.
